Blank lines part the entries; values can stand above or below the compound they belong to. Activity calls are given as the source filed them. The calls are words filed in the database; no cut-off is given here.
Legend:
KB [1] = experiment: Antiproliferative activity against human KB cells assessed as cell viability at 100 nM after 72 hrs by MTT assay relative to control; type: functional; conditions: read-out: Activity
Summary of the method: (§1)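 Single-concentration MTT screen. Log-phase cells in DMEM with 10% FCS were treated for 72 h in 96-well plates. After MTT and DMSO, absorbance was read at 570 nm. Viability was calculated relative to control as mean ± SD of three independent experiments.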

MKN-45 [2] = experiment: Antiproliferative activity against human MKN45 cells assessed as cell viability at 100 nM after 72 hrs by MTT assay relative to control; type: functional; conditions: MKN-45, 72 h, read-out: Activity; summary of the method: as §1
MKN-45 [3] = experiment: Cell cycle arrest in human MKN45 cells assessed as accumulation at G1-phase at 10 uM after 48 hrs by propidium iodide staining based flow cytometry (reference value: 67%); type: functional
Summary of the method: (§2)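 MKN45 cells were plated at 2×10⁵ cells/well in 6-well plates and exposed for 24 and 48 h. Cells were harvested, fixed and stained with propidium iodide (50 µg/mL). DNA content was read by FACScan flow cytometry for phase distribution. The sub-G0/G1 fraction was taken as apoptotic.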

AGS = experiment: Antiproliferative activity against human AGS cells after 72 hrs by MTT assay; type: functional, cell-based
Summary of the method: (§3)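 Cells grown in DMEM with 10% heat-inactivated FCS, penicillin and streptomycin, at 37°C in 5% CO₂, and used in log phase. Cells were seeded in 96-well plates and exposed to compound for 72 h. MTT was added, then DMSO, and OD was read at 570 nm. Survival rate was calculated and IC50 taken as 50% growth inhibition.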

MKN-45 [4] = experiment: Induction of apoptosis in human MKN45 cells assessed as increase in Bax expression at 5 to 10 uM after 24 hrs by Western blot method; type: functional, cell-based
Summary of the method: (§4)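 MKN45 cells (2×10⁵) were treated with 5 or 10 µM. Lysates were run by electrophoresis and transferred to PVDF. Blots were probed overnight at 4°C for Bax, BCL2, PARP and β-actin (loading control), then with HRP secondary, and detected by ECL. Band density was scored in arbitrary units; three experiments.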

KB [5] = experiment: Antiproliferative activity against human KB cells assessed as cell viability at 10 uM after 72 hrs by MTT assay relative to control; type: functional; conditions: read-out: Activity; summary of the method: as §1
MKN-45 [6] = experiment: Cell cycle arrest in human MKN45 cells assessed as accumulation at G1-phase at 10 uM after 24 hrs by propidium iodide staining based flow cytometry (reference value: 67%); type: functional; summary of the method: as §2
BGC-823 = experiment: Antiproliferative activity against human BGC823 cells after 72 hrs by MTT assay; type: functional, cell-based; conditions: BGC-823, 72 h; summary of the method: as §3
MKN-45 [7] = experiment: Antiproliferative activity against human MKN45 cells after 72 hrs by MTT assay; type: functional, cell-based; conditions: MKN-45, 72 h; summary of the method: as §3
KB [8] = experiment: Antiproliferative activity against human KB cells after 72 hrs by MTT assay; type: functional, cell-based; summary of the method: as §3
MKN-45 [9] = experiment: Induction of apoptosis in human MKN45 cells assessed as increase in Bax/Bcl2 expression ratio at 5 to 10 uM after 24 hrs by Western blot method; type: functional, cell-based; summary of the method: as §4
MKN-45 [10] = experiment: Cell cycle arrest in human MKN45 cells assessed as accumulation at G2/M-phase at 10 uM after 24 hrs by propidium iodide staining based flow cytometry (reference value: 19%); type: functional; summary of the method: as §2
MKN-45 [11] = experiment: Induction of apoptosis in human MKN45 cells assessed as decrease in Bcl2 expression after 24 hrs by Western blot method; type: functional, cell-based; summary of the method: as §4
A549 = experiment: Antiproliferative activity against human A549 cells after 72 hrs by MTT assay; type: functional, cell-based; conditions: A549, 72 h; summary of the method: as §3
MKN-45 [12] = experiment: Cell cycle arrest in human MKN45 cells assessed as apoptotic cell accumulation at 10 uM after 24 hrs by propidium iodide staining based flow cytometry (reference value: 1.51%); type: functional; summary of the method: as §2
MKN-45 [13] = experiment: Antiproliferative activity against human MKN45 cells assessed as cell viability at 10 uM after 72 hrs by MTT assay relative to control; type: functional; conditions: MKN-45, 72 h, read-out: Activity; summary of the method: as §1
[14] = Antiproliferative activity against human KBV cells after 72 hrs by MTT assay; type: functional, cell-based; summary of the method: as §3
MKN-45 [15] = experiment: Induction of mitochondrial membrane potential loss in human MKN45 cells at 5 to 10 uM after 24 hrs by JC-1 staining based flow cytometry; type: functional, cell-based
Summary of the method: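 MKN45 cells were plated at 2×10⁵ cells/well in 6-well plates and exposed to indicated concentrations for 24 h. They were stained with JC-1 for 20 min, and the change in mitochondrial membrane potential was measured by flow cytometry; three experiments.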

MKN-45 [16] = experiment: Cell cycle arrest in human MKN45 cells assessed as accumulation at G2/M-phase at 10 uM after 48 hrs by propidium iodide staining based flow cytometry (reference value: 19%); type: functional; summary of the method: as §2
MKN-45 [17] = experiment: Cell cycle arrest in human MKN45 cells assessed as accumulation at S-phase at 10 uM after 24 hrs by propidium iodide staining based flow cytometry (reference value: 15%); type: functional; summary of the method: as §2
MKN-45 [18] = experiment: Cell cycle arrest in human MKN45 cells assessed as accumulation at S-phase at 10 uM after 48 hrs by propidium iodide staining based flow cytometry (reference value: 15%); type: functional; summary of the method: as §2
MKN-45 [19] = experiment: Cell cycle arrest in human MKN45 cells assessed as apoptotic cell accumulation at 10 uM after 48 hrs by propidium iodide staining based flow cytometry (reference value: 1.51%); type: functional; summary of the method: as §2
HeLa = experiment: Antiproliferative activity against human HeLa cells after 72 hrs by MTT assay; type: functional, cell-based; summary of the method: as §3
MKN-45 [20] = experiment: Induction of apoptosis in human MKN45 cells assessed as increase in cleaved PARP expression at 5 to 10 uM after 48 hrs by Western blot method; type: functional, cell-based; summary of the method: as §4

Compound: CC(=O)O[C@H]1C(=O)[C@@]2(C)[C@H]([C@H](OC(=O)c3ccccc3)[C@]3(O)C[C@H](OC(=O)[C@H](O)[C@@H](NC(=O)c4ccccc4)c4ccccc4)C(C)=C1C3(C)C)[C@]1(OC(C)=O)CO[C@@H]1C[C@@H]2O [PACLITAXEL]
viability at 0.1 µM (KB [1]): 15% | viability at 0.1 µM (MKN-45 [2]): 23%

IC50 (AGS): 4.4 µM | IC50 (BGC-823): 5.15 µM | IC50 (MKN-45 [7]): 7 µM | IC50 (KB [8]): 4.75 µM | IC50 (A549): 6.3 µM | IC50 (HeLa): 4.22 µM
Compound: CCN/C(=N/CCCN(C)C)OC(=O)c1ccccc1C(=O)OC[C@]1(C)C(=O)CC[C@@]2(C)[C@H]1CC[C@]1(C)[C@@H]2CC=C2[C@@H]3CC(C)(C)CC[C@]3(C(=O)OCc3ccccc3)CC[C@]21C
Activity (MKN-45 [3]): 54% | Activity (MKN-45 [4]): Active | viability at 10 µM (KB [5]): 26% | Activity (MKN-45 [6]): 68% | Activity (MKN-45 [9]): Active | Activity (MKN-45 [10]): 21% | Activity (MKN-45 [11]): Dose-dependent effect | Activity (MKN-45 [12]): 2.47% | viability at 10 µM (MKN-45 [13]): 7% | IC50 [14]: 8.05 µM | Activity (MKN-45 [15]): Active | Activity (MKN-45 [16]): 31% | Activity (MKN-45 [17]): 11% | Activity (MKN-45 [18]): 16% | Activity (MKN-45 [19]): 38.68% | Activity (MKN-45 [20]): Active

Reference: ChEMBL document CHEMBL4130512, “Design, synthesis and biological evaluation of novel α-hederagenin derivatives with anticancer activity” (Eur J Med Chem, 2017)
